# Measurements from different studies.
# Protocols differ between the studies behind these lines.
# Target: Bone morphogenetic protein receptor type-1A (BMPR1A, Homo sapiens, UniProt P36894)
SMILES,effect on,action,method,tested at,measurement,value
CC(C)(C)c1nc2c(s1)c1nc(N)ncc1c1ccc(NS(=O)(=O)c3c(F)cccc3F)c(F)c12,enzyme activity,inhibitor,radiometric,1 µM,remaining activity,96%
O=C(Nc1cnn(-c2csc(C(=O)NC3COC3)c2)c1)Nc1ccccc1Cl,enzyme activity,inhibitor,,5 µM,remaining activity,105%
CC(C)(C)c1nc(-c2cccc(NS(=O)(=O)c3c(F)cccc3F)c2F)c(-c2ccnc(N)n2)s1,enzyme activity,inhibitor,radiometric,1 µM,remaining activity,48%
Cc1ccc(C(=O)Nc2ccc(CN3CCN(C)CC3)c(C(F)(F)F)c2)cc1C#Cc1cnc2cccnn12,enzyme activity,,,23.5 nM,remaining activity,97%
Cc1noc([C@H]2C[C@@H](c3ccc(C(F)(F)F)cc3)CN(C(=O)N3CCS(=O)(=O)C3)C2)n1,binding,,competition with immobilised ligand,1 µM,remaining binding,100%
CCOc1cc(-c2nncn2C)ccc1Nc1ncc2cc(C)nc(NCC(C)(C)C)c2n1,cell-free assay,,TR-FRET,1 µM,inhibition,≤ 15%
Nc1cnc(N2CCc3cc(S(=O)(=O)Nc4c(F)cc(Cl)cc4F)cc(N4CCCC4=O)c32)nc1,cell-free assay,,competition with immobilised ligand,1 µM,remaining binding,91%
Cc1sc(C(=O)NC2COC2)cc1-n1cc(NC(=O)Nc2c(F)cccc2Cl)cn1,enzyme activity,inhibitor,,10 µM,remaining activity,92.5%
Nc1ncnc2occ(-c3ccc(NC(=O)Nc4cc(C(F)(F)F)ccc4F)cc3)c12,cell-free assay,,,20 µM,remaining signal,100%
